ChEMBL document CHEMBL1212693, “Dorsomorphin inhibits BMP signals required for embryogenesis and iron metabolism” (Nat Chem Biol, 2008)
Activity calls are given as the source filed them. The rule behind the calls is not given here.

Columns and labels:
[1] = organism: Danio rerio; experiment: Inhibition of BMPR1 in zebrafish assessed as severity of embryonic axis dorsalization at 10 uM treated at 2 to 4 hrs post-fertilization measured at 48 hrs; parameters: scale not given: the % may be the effect or the level left
[2] = organism: Danio rerio; experiment: Inhibition of BMPR1 in zebrafish assessed as penetrance of normal embryonic axis dorsalization at 10 uM treated at 4 to 8 hrs post-fertilization measured at 48 hrs; parameters: scale not given: the % may be the effect or the level left
[3] = organism: Danio rerio; experiment: Inhibition of BMPR1 in zebrafish assessed as penetrance of moderate embryonic axis dorsalization at 10 uM treated at 2 to 8 hrs post-fertilization measured at 48 hrs; parameters: scale not given: the % may be the effect or the level left
Procedure, shortened: (§1)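 Compound added at the stated times and concentrations. Gross morphology scored visually at up to 48 h.p.f. for dorsalization of the embryonic axis.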

[4] = organism: Danio rerio; experiment: Inhibition of BMPR1 in zebrafish assessed as penetrance of normal embryonic axis dorsalization at 10 uM treated at 6 to 8 hrs post-fertilization measured at 48 hrs; parameters: scale not given: the % may be the effect or the level left
[5] = organism: Danio rerio; experiment: Toxicity in zebrafish assessed as morphological changes at 1 to 4 uM treated at 24 hrs post-fertilization measured on day 10 post-fertilization; type: organism-based; conditions: in vivo
Procedure, shortened: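 WT zebrafish embryos were raised in E3 containing phenylthiourea and exposed from 1 d.p.f. to compound (1–4 µM) or DMSO. From 5 d.p.f. larvae were fed 1 h every other day, with medium renewed after each feeding. At 10 d.p.f. they were calcein-stained and checked by brightfield microscopy for gross morphology and function.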

[6] = organism: Danio rerio; experiment: Inhibition of BMPR1 in zebrafish assessed as penetrance of normal embryonic axis dorsalization at 10 uM treated continuously from 4 hrs post-fertilization measured after 48 hrs; parameters: scale not given: the % may be the effect or the level left
[7] = organism: Danio rerio; experiment: Toxicity in zebrafish assessed as mortality at 0.2 to 10 uM; type: organism-based; conditions: in vivo
[8] = organism: Mus musculus; experiment: Inhibition of BMPR1-mediated Smad-8 phosphorylation in BMP4-stimulated mouse PASMC at 4 uM treated 30 mins before BMP4 challenge measured after 30 mins by immunoblot analysis
Procedure, shortened: (§2)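 Wild-type mouse PASMCs were kept in RPMI with 0.5% FCS for 24 h. They were preincubated with compound or vehicle for 30 min, then stimulated for 30 min with recombinant BMP2, BMP4, BMP6 or BMP7 at 10 ng ml−1. Lysates in SDS buffer were immunoblotted with anti-phospho-SMAD1/5/8. Total SMAD1 and α-tubulin served as loading controls, and bands were quantified by phosphorimager.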

[9] = organism: Danio rerio; experiment: Inhibition of BMPR1 in zebrafish assessed as severity of embryonic axis dorsalization at 10 uM treated at 6 to 8 hrs post-fertilization measured at 48 hrs; parameters: scale not given: the % may be the effect or the level left
[10] = tested on: Danio rerio; experiment: Inhibition of iron-dextran conjugate-induced Smad-1 phosphorylation in zebrafish at 23 ug/g, iv after 1 hr relative to control; type: functional
[11] = organism: Danio rerio; experiment: Inhibition of BMPR1 in zebrafish assessed as penetrance of normal embryonic axis dorsalization at 10 uM treated at 2 to 8 hrs post-fertilization measured at 48 hrs; parameters: scale not given: the % may be the effect or the level left
[12] = organism: Danio rerio; experiment: Inhibition of BMPR1 in zebrafish assessed as severity of embryonic axis dorsalization at 10 uM treated at 4 to 8 hrs post-fertilization measured at 48 hrs; parameters: scale not given: the % may be the effect or the level left
[13] = organism: Danio rerio; experiment: Inhibition of BMPR1 in zebrafish assessed as penetrance of normal embryonic axis dorsalization at 7.5 uM treated at 3 hrs post-fertilization measured at 48 hrs; parameters: scale not given: the % may be the effect or the level left
[14] = organism: Danio rerio; experiment: Inhibition of BMPR1 in zebrafish assessed as penetrance of mild embryonic axis dorsalization at 10 uM treated at 4 to 8 hrs post-fertilization measured at 48 hrs; parameters: scale not given: the % may be the effect or the level left; procedure, shortened: as §1
[15] = organism: Danio rerio; experiment: Inhibition of BMPR1 in zebrafish assessed as penetrance of mild embryonic axis dorsalization at 10 uM treated at 6 to 8 hrs post-fertilization measured at 48 hrs; parameters: scale not given: the % may be the effect or the level left; procedure, shortened: as §1
[16] = organism: Mus musculus; experiment: Inhibition of BMPR1-mediated Smad-1 phosphorylation in BMP4-stimulated mouse PASMC at 100 to 200 ng/ml treated 30 mins before BMP4 challenge measured after 30 mins by immunoblot analysis
Procedure, shortened: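 Mouse PASMCs were serum-reduced 24 h in 0.5% FCS RPMI, pretreated 30 min with noggin or vehicle, then given BMP4 for 30 min. Lysates in SDS buffer were immunoblotted for phospho-SMAD1/5/8 and phospho-MAPK p38, and signals were quantitated by phosphorimager.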

[17] = organism: Danio rerio; experiment: Inhibition of BMPR1 in zebrafish assessed as penetrance of moderate embryonic axis dorsalization at 5 uM treated at 3 hrs post-fertilization measured at 48 hrs; parameters: scale not given: the % may be the effect or the level left
[18] = organism: Danio rerio; experiment: Inhibition of BMPR1 in zebrafish assessed as penetrance of moderate embryonic axis dorsalization at 10 uM treated at 3 hrs post-fertilization measured at 48 hrs; parameters: scale not given: the % may be the effect or the level left; procedure, shortened: as §1
[19] = organism: Mus musculus; experiment: Inhibition of BMPR1-mediated Smad-5 phosphorylation in BMP4-stimulated mouse PASMC at 4 uM treated 30 mins before BMP4 challenge measured after 30 mins by immunoblot analysis; procedure, shortened: as §2
[20] = organism: Danio rerio; experiment: Inhibition of BMPR1 in zebrafish assessed as penetrance of mild embryonic axis dorsalization at 10 uM treated at 2 to 4 hrs post-fertilization measured at 48 hrs; parameters: scale not given: the % may be the effect or the level left; procedure, shortened: as §1
[21] = organism: Mus musculus; experiment: Inhibition of ALK2-mediated Smad-5 phosphorylation in BMPR2 deficient mouse PASMC at 10 uM by immunoblot analysis
Procedure, shortened: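 BMPR-II–deficient mouse PASMCs (RPMI, 10% FBS) transiently transfected with constitutively active ALK2, ALK3 or ALK6 cDNA, or plasmid-only control. Incubated with or without compound (10 µM). Extracts lysed in SDS buffer, run on SDS-PAGE and immunoblotted for phospho-SMAD1/5/8; quantitated by phosphorimager.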

[22] = tested on: Mus musculus; experiment: Increase in serum iron concentration in C57BL/6 mouse at 10 mg/kg, iv after 24 hrs; type: functional
[23] = organism: Mus musculus; experiment: Inhibition of BMPR1-mediated Smad-8 phosphorylation in BMP4-stimulated mouse PASMC at 100 to 200 ng/ml treated 30 mins before BMP4 challenge measured after 30 mins by immunoblot analysis
Procedure, shortened: (§3)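 Mouse PASMCs were held 24 h in RPMI with 0.5% FCS. They were preincubated 30 min with test agent, noggin or vehicle, then exposed to recombinant BMP4 for 30 min. SDS lysates were immunoblotted for phospho-SMAD1/5/8 and bands quantified by phosphorimager. Dose-dependence was fitted as a Hill plot.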

[24] = organism: Danio rerio; experiment: Inhibition of BMPR1 in zebrafish assessed as severity of embryonic axis dorsalization at 10 uM treated continuously from 2 hrs post-fertilization measured after 48 hrs; parameters: scale not given: the % may be the effect or the level left
[25] = organism: Mus musculus; experiment: (§4) Inhibition of BMPR1-mediated Smad-5 phosphorylation in BMP4-stimulated mouse PASMC treated 30 mins before BMP4 challenge measured after 30 mins by immunoblot analysis; procedure, shortened: as §3
[26] = as §4; procedure, shortened: as §3
[27] = organism: Danio rerio; experiment: Inhibition of BMPR1 in zebrafish assessed as increase in pax2a expression at 10 uM treated at 12 hrs post-fertilization measured at 48 hrs
[28] = tested on: Mus musculus; experiment: Inhibition of iron-dextran conjugate-induced Smad-1 phosphorylation in C57BL/6 mouse at 23 ug/g, iv after 1 hr; type: functional, organism-based
[29] = organism: Danio rerio; experiment: Inhibition of BMPR1 in zebrafish assessed as penetrance of normal embryonic axis dorsalization at 10 uM treated continuously from 2 hrs post-fertilization measured after 48 hrs; parameters: scale not given: the % may be the effect or the level left
[30] = organism: Mus musculus; experiment: Inhibition of BMPR1-mediated Smad-5 phosphorylation in BMP2-stimulated mouse BMPR2 deficient PASMC at 4 uM treated 30 mins before BMP2 challenge measured after 30 mins by immunoblot analysis

In the case of `c1cc(-c2cnn3cc(-c4ccc(OCCN5CCCCC5)cc4)cnc23)ccn1` [DORSOMORPHIN], the Activity [1] is reported as 0%, the Activity [2] is reported as 0% and the Activity [3] is reported as 0%. The Activity [4] was 0%, the Activity [5] was “Non-toxic” and the Activity [6] was 0%. For the same compound, the Activity [7] was “Non-toxic”, the inhibition [8] was “Active” and the Activity [9] was 0%. The “fold change (FC)” value [10] was 3, the Activity [11] was 0% and the Activity [12] was 0%. For the same compound, the Activity [13] was 0%, the Activity [14] was 65% and the Activity [15] was 95%. The inhibition [16] was “Active”, the Activity [17] was 0% and the Activity [18] was 98%. For the same compound, the inhibition [19] was “Active”, the Activity [20] was 10% and the inhibition [21] was “Active”. The Activity [22] was 60%, the inhibition [23] was “Active” and the Activity [24] was 100%. For the same compound, the inhibition [25] was “Dose-dependent effect”, the IC50 [26] was 470 nM and the Activity [27] was “Active”. For the same compound, the inhibition [28] was “Active”, the Activity [29] was 0% and the inhibition [30] was “Active”.
